Measurements: ChEMBL document CHEMBL3861974, “Discovery of a Selective Aurora A Kinase Inhibitor by Virtual Screening” (J Med Chem, 2016)

What was measured:
Aurora kinase C = molecular target: T1, Aurora kinase C (Homo sapiens, UniProt Q9UQB9); assay: Binding affinity to human Aurora C kinase expressed in Escherichia coli BL21 cells incubated for 1 hr by active site directed binding competition assay
T1 sequence (Q9UQB9 whole entry): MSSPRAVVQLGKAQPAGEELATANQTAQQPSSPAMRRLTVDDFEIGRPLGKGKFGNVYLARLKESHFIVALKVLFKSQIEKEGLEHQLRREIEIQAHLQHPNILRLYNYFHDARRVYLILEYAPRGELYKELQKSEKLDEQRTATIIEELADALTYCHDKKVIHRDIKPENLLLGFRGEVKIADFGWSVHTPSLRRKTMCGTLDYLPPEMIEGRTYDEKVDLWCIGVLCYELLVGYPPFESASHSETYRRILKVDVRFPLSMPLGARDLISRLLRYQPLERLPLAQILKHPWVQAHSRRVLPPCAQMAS
Procedure, shortened: (§1)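 Kinome scan of 456 kinases using an active-site-directed binding competition assay, followed by determination of binding affinities (Kd). Aurora B in this scan was free enzyme without INCENP.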

[1] = molecular target: Phosphatidylinositol 4,5-bisphosphate 3-kinase catalytic subunit gamma isoform (Homo sapiens, UniProt P48736); assay: Binding affinity to human PIK3CG expressed in Escherichia coli BL21 cells incubated for 1 hr by active site directed binding competition assay; procedure, shortened: as §1
Sequence of Phosphatidylinositol 4,5-bisphosphate 3-kinase catalytic subunit gamma isoform (P48736 whole entry, canonical isoform): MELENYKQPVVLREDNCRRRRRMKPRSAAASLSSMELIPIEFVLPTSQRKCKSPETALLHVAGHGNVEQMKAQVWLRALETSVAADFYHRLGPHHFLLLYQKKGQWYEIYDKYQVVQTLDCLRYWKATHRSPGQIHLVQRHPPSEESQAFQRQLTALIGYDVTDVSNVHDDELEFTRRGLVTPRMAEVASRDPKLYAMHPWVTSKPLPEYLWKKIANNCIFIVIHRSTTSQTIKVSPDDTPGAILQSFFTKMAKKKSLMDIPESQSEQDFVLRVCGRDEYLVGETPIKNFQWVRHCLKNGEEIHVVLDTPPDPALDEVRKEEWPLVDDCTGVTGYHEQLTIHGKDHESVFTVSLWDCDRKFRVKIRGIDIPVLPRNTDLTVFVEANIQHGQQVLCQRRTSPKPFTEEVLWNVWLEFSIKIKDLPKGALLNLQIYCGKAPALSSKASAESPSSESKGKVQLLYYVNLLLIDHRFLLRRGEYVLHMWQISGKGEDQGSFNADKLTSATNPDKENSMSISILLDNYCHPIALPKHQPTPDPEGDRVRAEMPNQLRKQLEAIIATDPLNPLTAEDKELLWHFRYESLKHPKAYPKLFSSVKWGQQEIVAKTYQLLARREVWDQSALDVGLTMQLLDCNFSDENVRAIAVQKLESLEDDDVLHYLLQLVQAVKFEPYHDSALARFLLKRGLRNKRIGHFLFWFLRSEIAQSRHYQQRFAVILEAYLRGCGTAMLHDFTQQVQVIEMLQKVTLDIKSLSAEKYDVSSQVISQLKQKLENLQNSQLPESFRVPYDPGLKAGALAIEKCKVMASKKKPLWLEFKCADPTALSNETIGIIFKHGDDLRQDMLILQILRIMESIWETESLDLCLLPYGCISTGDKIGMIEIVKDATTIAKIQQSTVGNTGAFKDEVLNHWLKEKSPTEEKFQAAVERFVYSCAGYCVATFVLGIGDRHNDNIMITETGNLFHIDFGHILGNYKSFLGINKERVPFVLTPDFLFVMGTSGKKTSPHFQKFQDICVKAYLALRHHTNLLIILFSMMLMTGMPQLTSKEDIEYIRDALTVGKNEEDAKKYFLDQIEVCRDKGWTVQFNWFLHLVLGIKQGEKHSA

HeLa Kyoto = assay: Increase in mitotic index in human HeLa Kyoto cells incubated for 20 hrs; format: functional, cell-based
Procedure, shortened: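 HeLa Kyoto cells were incubated overnight with compound, and the fraction of mitotic cells was scored. The experiment was repeated twice; mean ± SD.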

[2] = Glutathione reactivity at 30 uM assessed as retention time for GSH adduct formation after 24 hrs in presence of 5 mM GSH, pH 7.4 buffer at 37 degC by LC-MS method
Procedure, shortened: (§2)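 Test compound at 30 µM was incubated with 5 mM GSH in H2O/CH3CN (4:1) at 37 °C and followed by LC-MS over 24 h. The GSH adduct was identified by MS. Parent was quantified by integrating its 310 nm absorption peak against 9-methylcarbazole as internal control. Values are the average of two independent experiments.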

[3] = Glutathione reactivity at 30 uM assessed as GSH adduct formation after 24 hrs in presence of 5 mM GSH, pH 7.4 buffer at 37 degC by LC-MS method; procedure, shortened: as §2
[4] = molecular target: Macrophage colony-stimulating factor 1 receptor (Homo sapiens, UniProt P07333); assay: Binding affinity to auto-inhibited human CSF1R expressed in Escherichia coli BL21 cells incubated for 1 hr by active site directed binding competition assay; procedure, shortened: as §1
Sequence of Macrophage colony-stimulating factor 1 receptor (P07333 whole entry): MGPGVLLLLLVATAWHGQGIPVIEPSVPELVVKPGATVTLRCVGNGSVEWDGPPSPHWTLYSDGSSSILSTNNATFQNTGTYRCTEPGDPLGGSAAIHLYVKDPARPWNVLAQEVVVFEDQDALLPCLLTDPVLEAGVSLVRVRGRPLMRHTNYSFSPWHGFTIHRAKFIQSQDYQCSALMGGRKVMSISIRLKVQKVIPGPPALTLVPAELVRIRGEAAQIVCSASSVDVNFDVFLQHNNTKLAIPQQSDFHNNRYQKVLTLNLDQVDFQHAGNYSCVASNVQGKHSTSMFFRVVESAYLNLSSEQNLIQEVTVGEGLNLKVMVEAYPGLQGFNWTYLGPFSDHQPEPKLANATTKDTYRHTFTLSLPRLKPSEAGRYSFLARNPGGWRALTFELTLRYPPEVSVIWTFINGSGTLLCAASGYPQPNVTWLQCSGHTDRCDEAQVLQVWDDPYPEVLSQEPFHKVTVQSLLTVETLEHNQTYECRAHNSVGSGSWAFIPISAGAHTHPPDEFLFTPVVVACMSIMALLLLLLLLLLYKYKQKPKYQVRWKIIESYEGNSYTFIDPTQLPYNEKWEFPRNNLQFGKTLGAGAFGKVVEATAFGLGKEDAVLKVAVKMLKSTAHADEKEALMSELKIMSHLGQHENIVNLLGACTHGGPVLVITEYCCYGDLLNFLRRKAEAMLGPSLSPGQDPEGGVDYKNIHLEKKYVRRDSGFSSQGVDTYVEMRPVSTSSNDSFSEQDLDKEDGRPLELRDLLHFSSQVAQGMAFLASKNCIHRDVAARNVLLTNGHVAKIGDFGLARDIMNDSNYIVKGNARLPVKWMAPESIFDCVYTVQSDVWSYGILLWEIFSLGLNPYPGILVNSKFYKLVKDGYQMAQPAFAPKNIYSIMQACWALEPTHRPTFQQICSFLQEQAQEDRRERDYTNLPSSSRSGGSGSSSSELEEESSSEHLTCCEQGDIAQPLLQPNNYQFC

Aurora kinase B = Aurora kinase B (Homo sapiens, UniProt Q96GD4); assay: Binding affinity to human Aurora B kinase expressed in Escherichia coli BL21 cells incubated for 1 hr by active site directed binding competition assay; procedure, shortened: as §1
Sequence of Aurora kinase B (Q96GD4 whole entry): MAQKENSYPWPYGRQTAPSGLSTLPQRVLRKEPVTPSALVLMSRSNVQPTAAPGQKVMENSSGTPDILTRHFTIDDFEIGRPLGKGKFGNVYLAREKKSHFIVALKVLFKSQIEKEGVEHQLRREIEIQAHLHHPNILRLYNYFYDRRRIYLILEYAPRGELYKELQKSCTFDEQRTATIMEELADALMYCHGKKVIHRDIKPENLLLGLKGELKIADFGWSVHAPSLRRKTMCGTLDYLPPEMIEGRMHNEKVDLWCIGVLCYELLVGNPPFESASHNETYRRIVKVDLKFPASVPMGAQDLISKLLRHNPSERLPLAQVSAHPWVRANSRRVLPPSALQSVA

Aurora kinase A = molecular target: T2, Aurora kinase A (Homo sapiens, UniProt O14965); assay: Inhibition of His-tagged human Aurora A kinase ([…] residues) expressed in Escherichia coli BL21 (DE3) Rosetta cells using biotinylated STK2 substrate incubated for 30 mins in presence of 2 uM TPX2 by HTRF assay
T2 sequence (O14965 whole entry): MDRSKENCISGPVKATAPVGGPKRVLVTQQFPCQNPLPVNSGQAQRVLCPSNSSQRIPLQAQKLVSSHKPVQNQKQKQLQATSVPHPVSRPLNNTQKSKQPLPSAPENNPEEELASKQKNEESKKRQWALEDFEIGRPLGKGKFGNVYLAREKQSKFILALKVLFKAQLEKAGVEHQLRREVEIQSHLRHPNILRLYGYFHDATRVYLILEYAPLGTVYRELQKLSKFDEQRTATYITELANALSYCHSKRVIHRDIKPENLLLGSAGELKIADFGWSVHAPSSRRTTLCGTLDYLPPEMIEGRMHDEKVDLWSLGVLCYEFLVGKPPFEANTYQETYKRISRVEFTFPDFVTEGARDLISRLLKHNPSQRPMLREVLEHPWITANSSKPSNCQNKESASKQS
Procedure, shortened: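 Biochemical kinase inhibition was read by HTRF with 20 µM ATP. Aurora B was assayed as its complex with the activator INCENP. For Aurora A, IC50 curves were recorded at different TPX2 concentrations.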

[5] = molecular target: T3, Mitogen-activated protein kinase kinase kinase 19 (Homo sapiens, UniProt Q56UN5); assay: Binding affinity to human YSK4 expressed in Escherichia coli BL21 cells incubated for 1 hr by active site directed binding competition assay; procedure, shortened: as §1
T3 sequence (Q56UN5 whole entry): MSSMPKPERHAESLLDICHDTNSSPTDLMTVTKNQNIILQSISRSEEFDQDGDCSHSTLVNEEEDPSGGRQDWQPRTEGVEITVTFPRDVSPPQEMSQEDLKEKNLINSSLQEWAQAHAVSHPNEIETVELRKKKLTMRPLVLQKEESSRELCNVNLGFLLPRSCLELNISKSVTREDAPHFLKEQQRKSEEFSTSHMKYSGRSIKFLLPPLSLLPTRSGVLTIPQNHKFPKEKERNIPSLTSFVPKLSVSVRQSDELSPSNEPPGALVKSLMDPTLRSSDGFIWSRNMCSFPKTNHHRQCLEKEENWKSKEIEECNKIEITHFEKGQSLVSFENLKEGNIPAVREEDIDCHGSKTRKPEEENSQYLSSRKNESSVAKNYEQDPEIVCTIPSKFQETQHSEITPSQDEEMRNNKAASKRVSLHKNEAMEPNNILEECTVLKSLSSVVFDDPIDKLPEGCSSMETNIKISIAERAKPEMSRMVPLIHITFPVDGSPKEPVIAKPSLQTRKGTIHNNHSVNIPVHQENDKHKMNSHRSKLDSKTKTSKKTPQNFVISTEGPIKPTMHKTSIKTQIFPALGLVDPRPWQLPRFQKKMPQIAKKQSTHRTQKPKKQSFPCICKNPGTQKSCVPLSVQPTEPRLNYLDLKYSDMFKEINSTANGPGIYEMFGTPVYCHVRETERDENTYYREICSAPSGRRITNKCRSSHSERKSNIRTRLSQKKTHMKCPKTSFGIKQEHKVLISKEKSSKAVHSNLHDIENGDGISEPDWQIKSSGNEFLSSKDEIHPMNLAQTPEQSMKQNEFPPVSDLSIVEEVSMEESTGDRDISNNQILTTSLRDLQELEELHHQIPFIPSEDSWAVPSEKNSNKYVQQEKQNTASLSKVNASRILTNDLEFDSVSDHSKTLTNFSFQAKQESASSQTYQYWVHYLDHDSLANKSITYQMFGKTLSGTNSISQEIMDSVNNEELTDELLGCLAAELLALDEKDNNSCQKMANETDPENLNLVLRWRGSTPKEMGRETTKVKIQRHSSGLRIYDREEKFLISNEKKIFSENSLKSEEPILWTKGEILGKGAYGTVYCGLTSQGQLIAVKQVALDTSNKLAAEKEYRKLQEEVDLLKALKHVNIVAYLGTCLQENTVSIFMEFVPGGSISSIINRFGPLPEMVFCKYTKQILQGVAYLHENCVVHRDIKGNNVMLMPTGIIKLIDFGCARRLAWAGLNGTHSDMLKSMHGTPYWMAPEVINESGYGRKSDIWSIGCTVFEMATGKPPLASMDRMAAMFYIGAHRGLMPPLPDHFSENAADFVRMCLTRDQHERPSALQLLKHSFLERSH

In the case of CCc1ccc(/N=C2\S/C(=C\c3ccnc(Nc4ccc(C(=O)O)cn4)c3)C(=O)N2C)cc1, the Kd (Aurora kinase C) is reported as 10.8 nM, the Kd [1] is reported as 1500 nM and the Activity (HeLa Kyoto) is reported as “Dose-dependent effect”. The Retention time [2] was 1.29 min, the Drug metabolism [3] was 50% and the Stability [3] was “Stable”. The Kd [4] was 120 nM, the Kd (Aurora kinase B) was 10.1 nM and the IC50 (Aurora kinase A) was 1400 nM. It also gave a Kd [5] of 2900 nM.
